From ChEMBL document CHEMBL2203163, “Bromine- and chlorine-containing aeruginosins from Microcystis aeruginosa bloom material collected in Kibbutz Geva, Israel” (J Nat Prod, 2012) come the findings set out here.

The nature of assay [1]: Inhibition of trypsin. In short, it runs like this:
(§1)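 Protease-inhibition assay read on a microplate (ELISA-type) reader. Activity is reported as IC50.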

Assay [2] can be described thus: Inhibition of thrombin. A digest of the protocol:
as §1

Where only a bound is given, the exact number is not on record here.

Usually IC50 stands for the midpoint of a concentration-inhibition curve. Higher therefore signals lower potency.

As to `CC(C)C[C@@H](NC(=O)[C@H](O)Cc1cc(Cl)c(O)c(Cl)c1)C(=O)N1[C@H](C(=O)NCCCCNC(=N)N)C[C@@H]2CC[C@@H](O)C[C@@H]21`, the IC50 in assay [1] is 8.5 µM; in assay [2] it was more than 45.5 µM.

For the molecule `CC[C@H](C)[C@@H](NC(=O)[C@H](O)Cc1cc(Br)c(O)c(Br)c1)C(=O)N1[C@H](C(=O)NCCCCNC(=N)N)C[C@@H]2CC[C@@H](OS(=O)(=O)O)C[C@@H]21` (relative stereo), the IC50 in assay [1] is 18.2 µM; in assay [2] it was more than 45.5 µM.

Regarding `CC[C@H](C)[C@@H](NC(=O)[C@H](O)Cc1cc(Br)c(O)c(Br)c1)C(=O)N1[C@H](C(=O)NCCCCNC(=N)N)C[C@@H]2CC[C@@H](O)C[C@@H]21` (relative stereo), the half-maximal inhibitory concentration (IC50) in assay [1] worked out at 2.3 µM; in assay [2] it was 12.9 µM.

For the molecule `CC[C@H](C)[C@@H](NC(=O)[C@H](O)Cc1cc(Cl)c(O)c(Br)c1)C(=O)N1[C@H](C(=O)NCCCCNC(=N)N)C[C@@H]2CC[C@@H](OS(=O)(=O)O)C[C@@H]21` (relative stereo), the half-inhibitory concentration (IC50) in assay [1] was 12.2 µM; in assay [2], more than 45.5 µM.

`CC[C@H](C)[C@@H](NC(=O)[C@H](O)Cc1cc(Cl)c(O)c(Br)c1)C(=O)N1[C@H](C(=O)NCCCCNC(=N)N)C[C@@H]2CC[C@@H](O)C[C@@H]21` (relative stereo): the IC50 in assay [1] was found to be 3.2 µM; in assay [2], 12.8 µM.
